OX1R antag-1 = blocks the human orexin 1 receptor; O43613; AID 434989; hit rate 0.43% among 330,000; inhibition, % at 5 µM; CHO/OX1R cells, Fluo-8 calcium fluorescence, orexin A;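 active means inhibition above its plate's threshold, mean inhibition of all tested compounds on the plate plus 3 SD, cut at about 37% in these data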;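 further: 0% = orexin A challenge wells and 100% = SB-334867-A antagonist wells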
OX1R antag-2 = OX1R (human) antagonism | inhibition, % at 6.6 µM | OX1R-expressing cells, FRET antagonist read-out | O43613 | hit rate 1.8% among 330,000; in the data active means inhibition mostly above about 38%, no sharp cut-off; inactive means mostly below about 40%;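 further: 0% = agonist challenge alone and 100% = reference antagonist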
TAAR1 ag = agonists of human TAAR1 | CHO RD-HGA16 TAAR1, Fluo-8 calcium fluorescence; vehicle wells 0%, saturating PEA agonist 100% | hit rate 0.99% among 360,000 | Q96RJ0 | activation, % at 3 µM | AID 624467;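 active means activation above the mean activation of all test compounds in the run plus 3 SD, cut at about 38% in these data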
Target sequence (Q96RJ0 whole entry, looked up): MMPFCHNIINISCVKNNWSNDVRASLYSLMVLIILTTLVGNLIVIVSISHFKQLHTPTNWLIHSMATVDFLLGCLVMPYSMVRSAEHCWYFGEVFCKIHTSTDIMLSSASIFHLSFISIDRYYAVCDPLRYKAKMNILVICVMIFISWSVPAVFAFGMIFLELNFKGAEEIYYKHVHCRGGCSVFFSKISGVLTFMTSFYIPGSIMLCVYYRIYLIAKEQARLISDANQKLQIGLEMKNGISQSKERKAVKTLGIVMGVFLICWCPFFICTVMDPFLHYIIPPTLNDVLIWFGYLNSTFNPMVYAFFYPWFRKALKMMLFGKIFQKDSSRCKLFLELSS
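Test system: RD-HGA16 (CHO) cells co-expressing Gα16 and hTAAR1 / Benchmarks: DMSO vehicle as 0%, PEA at EC100 as 100% / Repeats: no replicates (n 1) / Measure: % activation from peak over basal fluorescence ratio, DMSO-to-PEA scaled / Timing: 17-24 h plating, Fluo-8 75 min 37 °C, 30 min RT / Technique: kinetic Fluo-8 calcium fluorescence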
CHO parental Ca = counter-screen: ATP calcium response change in parental CHO cells. parental CHO-K1, ATP-induced calcium, Fluo-8 fluorescence. inhibition, % at 5.6 µM. hit rate 0.63% among 330,000. AID 463079;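 active means inhibition above that plate's mean sample inhibition plus 3 SD, cut at about 26% in these data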;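 further: 0% = ATP-challenged DMSO wells and 100% = DMSO wells without ATP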
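Test system: untransfected parental CHO cell line; also added: ATP stimulus; dosing: 5.6 µM, single dose; signal: calcium-sensitive Fluo-8 fluorescence; measure: percent inhibition of ATP-evoked calcium rise, normalized to controls; benchmarks: low control ATP plus DMSO, high control DMSO only; replication: one well per compound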
TAAR1 antag = antagonists of human TAAR1; Q96RJ0; CHO RD-HGA16 TAAR1, Fluo-8 calcium fluorescence, antagonist; inhibition, % at 3 µM; hit rate 1.5% among 360,000;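 active means inhibition above a per-plate cutoff, the mean inhibition of test compounds on that plate plus 3 SD, cut at about 49% in these data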;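 further: 0% = DMSO plus EC80 beta-PEA response and 100% = DMSO alone without agonist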
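Test system – hTAAR1-expressing CHO RD-HGA16 cells, Gα16-coupled · Reagent – β-PEA at EC80 concentration, post-compound challenge · Compound dosing – 3 µM, single point · Timing – 140 s kinetic read after compound, 140 s after agonist · Detection – Fluo-8 intracellular calcium dye fluorescence, real-time kinetic reads · Control set – DMSO and EC80 PEA controls · Repeats – n of 1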
The depositor's hits bear a star; / = no result given. Sampled rows, rich in hits. Any-hit rate of the full collection: about 4%.

SMILES | OX1R antag-1 | OX1R antag-2 | TAAR1 ag | CHO parental Ca | TAAR1 antag
O=S(=O)(c1c(F)cccc1F)N(CCc1ccc(F)cc1)C[C@@H](O)COCc1ccccc1 | / | / | 4 | / | 28
O=C(NCC1CCCO1)c1cc2c([nH]c3ccccc32)c(-c2cccc(Cl)c2)n1 (stereo not drawn) | 9 | 50* | / | 1 | /
CCCS(=O)(=O)Nc1ccc(N2CCCCC2)c(S(=O)(=O)Nc2ccccc2OC)c1 | / | / | 3 | / | -3
Oc1ccc(/C=N/N2CCCCC2)c(O)c1 | -30 | 8 | -1 | -5 | -5
Cc1nc([N+](=O)[O-])cn1CC(Cl)Cn1cc([N+](=O)[O-])nc1C | / | / | 2 | / | -16
NC(Cc1ccccc1)c1csc(Nc2ccc(C(F)(F)F)cn2)n1 (stereo not drawn) | / | / | 41* | / | 20
CSc1ccc(S(=O)(=O)NCC(=O)OC(C)C(=O)NCc2ccccc2)cc1[N+](=O)[O-] (stereo not drawn) | -20 | 67* | 4 | 9 | -5
COc1ccc(Nc2sc(C(=O)c3ccc(Cl)cc3)c(N)c2C(=O)Nc2ccccc2OC)cc1 | 101* | 0 | 107* | 71* | 73*
COc1ccc(/C=N/Nc2nncn2N)cc1Br | 3 | 65* | 15 | -9 | 2
CSc1nnc2c(n1)OC(c1ccc(C(=O)O)cc1)N(C(C)=O)c1ccccc1-2 (stereo not drawn) | -3 | 50* | 0 | -5 | -2
O=C(CCn1c(=O)c2cccn2c2cccnc21)NCCCN1CCN(c2ccc(F)cc2)CC1 | / | / | 0 | / | -13
O=C(NN=C1CCCCCCC1)c1ccc2ccccc2n1 | -2 | 56* | 1 | -18 | -10
CCc1ccc(NC(=O)C2CCN(S(=O)(=O)c3ccc4c(c3)NC(=O)C(C)S4)CC2)cc1 (stereo not drawn) | 19 | 13 | 2 | 57* | 12
CCOC(=O)c1c(C)[nH]c(C)c1C(=O)COC(=O)C1CC(=O)N(CCc2ccccc2)C1 (stereo not drawn) | -9 | 3 | 4 | -13 | 9
CCOC(=O)C1=CNS(=O)(=O)NC1c1ccc(OC(C)=O)cc1 (stereo not drawn) | 1 | 0 | 7 | 2 | -62
CC12CCC(c3c(C(=O)O)nn(-c4ccccc4)c31)C2(C)C (stereo not drawn) | 17 | 41* | 2 | -4 | -21
COc1ccc(CC(=O)Nc2ccncc2Cl)cc1 | 18 | 30 | 3 | 35* | -9
O=C(Nc1ccc(S(=O)(=O)N2CCCCC2)cc1)c1ccncc1 | -2 | 16 | 11 | -1 | 0
CC1=C(C(=O)Nc2cccc(C(=O)NC(C)c3ccccc3)c2)SCCO1 (stereo not drawn) | -15 | 20 | 4 | -10 | -21
COc1ccc(-c2nn(-c3ccccc3)cc2C(=O)N2CCN(S(=O)(=O)c3ccccc3[N+](=O)[O-])CC2)cc1 | / | / | 15 | / | 20
Cc1cc2nc(-c3ccc(F)cc3)c(CC3CCCCC3)n2c(C)c1Br | / | / | 1 | / | -5
CCN1C(=O)C(CC(=O)Nc2ccc(F)cc2)N(CCc2ccc(OC)cc2)C1=S (stereo not drawn) | 3 | 11 | 6 | -12 | 24
COC(=O)[C@]12C[C@H](CC(=O)NCc3ccc(OC)c(OC)c3)C(=O)N(Cc3ccccc3)C1=C[C@H](C1CCCC1)O[C@@H]2C | / | / | -1 | / | -24
CCNC(=S)N/N=C/c1sc(N2CCCCC2)nc1-c1cccs1 | -24 | 7 | 6 | -16 | 0
COc1cccc(NC(=O)CN(C)C(=O)c2cn(-c3ccccc3)nc2-c2cccnc2)c1 | -4 | 6 | 12 | -18 | 44
SMILES | OX1R antag-1 | OX1R antag-2 | TAAR1 ag | CHO parental Ca | TAAR1 antag
Cc1noc(C)c1COc1ccc(C(=O)OCc2nnc(-c3ccc(Cl)cc3)o2)cc1 | 54* | 39 | 12 | 35* | 28
COc1cc(/C=C2\SC(=O)NC2=O)ccc1Oc1ccc([N+](=O)[O-])cn1 | -9 | 53* | 5 | -5 | -21
Cc1cccc(OCC(=O)NC(C)C(=O)N/N=C/c2c(OCc3ccccc3)ccc3ccccc23)c1 (stereo not drawn) | 2 | 43* | / | -6 | /
O=C(OCCOc1ccc(Cl)cc1)c1cc(S(=O)(=O)N2CCCCC2)ccc1N1CCOCC1 | / | / | 0 | / | 32
CC(=O)c1ccc(NC(=O)COC(=O)c2c3c(nc4ccccc24)/C(=C\c2cccs2)CCC3)cc1 | -3 | 26 | 8 | 8 | 58*
CNc1nc(NCC2CCCCC2)c2sccc2n1 | / | / | 49* | / | 26
O=c1c2ccccc2nc(/C=C/c2cccc(Br)c2)n1CCCO | -13 | 20 | 3 | -19 | 28

Screening data as filed in PubChem.
